Source: ChEMBL document CHEMBL1649115, “Enhanced susceptibility to antifungal oligopeptides in yeast strains overexpressing ABC multidrug efflux pumps” (Antimicrob Agents Chemother, 2008)
In brackets after ≈: the same amount, converted by molar mass. Non-standard residues stand in square brackets, D forms with d. Residues, ends and D or L forms follow the SMILES beside them. Phe(3-F) = N[C@@H](Cc1cccc(F)c1)C(=O)O

Experiments:
Saccharomyces cerevisiae [1] = assay: Antifungal activity against Saccharomyces cerevisiae ADCDR1 expressing Candida albicans CDR1 efflux pump in YNPG medium containing 1 mg/ml […] after 24 hrs by microdilution method; type: functional; conditions: ADCDR1, 24 h
Saccharomyces cerevisiae [2] = assay: Drug uptake in Saccharomyces cerevisiae ADMDR1 expressing Candida albicans MDR1 efflux pump at 200 uM pretreated for 10 mins measured after 60 mins by fluorescamine staining; type: ADME, organism-based; conditions: in vivo, 1 h
Candida albicans [3] = assay: Antifungal activity against fluconazole sensitive Candida albicans isolate B3 in RPMI-1640 buffered medium after 24 hrs by microdilution method; type: functional; conditions: Candida albicans, isolate B3, 24 h; read-out: MIC
Procedure, shortened: (§1)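 C. albicans cells were grown in 2% glucose, 1% yeast extract, 1% Bacto peptone medium before testing. […] CARE-2 fingerprinting confirmed that each pair is a single strain.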

Saccharomyces cerevisiae [4] = assay: Drug uptake in Saccharomyces cerevisiae ADCDR1 expressing Candida albicans CDR1 efflux pump at 200 uM pretreated for 10 mins measured after 60 mins by fluorescamine staining; type: ADME, organism-based; conditions: in vivo, 1 h
Saccharomyces cerevisiae [5] = assay: Antifungal activity against Saccharomyces cerevisiae ADCDR2 expressing Candida albicans CDR2 efflux pump in YNPG medium containing 1 mg/ml […] after 24 hrs by microdilution method; type: functional; conditions: ADCDR2, 24 h
Saccharomyces cerevisiae [6] = assay: Antifungal activity against Saccharomyces cerevisiae ADMDR1 expressing Candida albicans MDR1 efflux pump in YNPG medium containing 1 mg/ml […] after 24 hrs by microdilution method; type: functional; conditions: ADMDR1, 24 h
Candida albicans [7] = assay: Antifungal activity against fluconazole sensitive Candida albicans isolate Gu4 in RPMI-1640 buffered medium after 24 hrs by microdilution method; type: functional; conditions: Candida albicans, isolate Gu4, 24 h; read-out: MIC; procedure, shortened: as §1
Saccharomyces cerevisiae [8] = assay: Drug uptake in Saccharomyces cerevisiae ADCDR2 expressing Candida albicans CDR2 efflux pump at 200 uM pretreated for 10 mins measured after 60 mins by fluorescamine staining; type: ADME, organism-based; conditions: in vivo, 1 h
Saccharomyces cerevisiae [9] = assay: Antifungal activity against Saccharomyces cerevisiae AD12345678 in YNPG medium containing 1 mg/ml […] after 24 hrs by microdilution method; type: functional; conditions: AD12345678, 24 h
Candida albicans [10] = assay: Antifungal activity against fluconazole resistant Candida albicans isolate B4 overexpressing MDR1 in RPMI-1640 buffered medium after 24 hrs by microdilution method; type: functional; conditions: Candida albicans, isolate B4, 24 h; read-out: MIC; procedure, shortened: as §1
Saccharomyces cerevisiae [11] = assay: Drug uptake in Saccharomyces cerevisiae AD12345678 at 200 uM pretreated for 10 mins measured after 60 mins by fluorescamine staining; type: ADME, organism-based; conditions: in vivo, 1 h
Saccharomyces cerevisiae [12] = assay: Antifungal activity against wild type Saccharomyces cerevisiae ATCC 9763 in YNPG medium containing 1 mg/ml […] after 24 hrs by microdilution method; type: functional; conditions: ATCC 9763, 24 h
Candida albicans [13] = assay: Antifungal activity against fluconazole resistant Candida albicans isolate Gu5 overexpressing CDR1 and CDR2 in RPMI-1640 buffered medium after 24 hrs by microdilution method; type: functional; conditions: isolate Gu5, 24 h
Procedure, shortened: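 C. albicans cells were grown in 2% glucose, 1% yeast extract, 1% Bacto peptone medium before testing. CARE-2 fingerprinting confirmed that each pair is a single strain.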

Candida albicans [14] = assay: Antifungal activity against wild type Candida albicans 10261 in RPMI-1640 buffered medium after 24 hrs by microdilution method; type: functional; conditions: Candida albicans, 10261, 24 h; read-out: MIC; procedure, shortened: as §1
Saccharomyces cerevisiae [15] = assay: Antifungal activity against Saccharomyces cerevisiae ADMDR1 expressing Candida albicans MDR1 efflux pump in YNPG-proline medium after 24 hrs by microdilution method; type: functional; conditions: ADMDR1, 24 h
Saccharomyces cerevisiae [16] = assay: Drug uptake in Saccharomyces cerevisiae AD12345678 at 200 uM pretreated for 10 mins measured after 60 mins by fluorescamine staining in presence of fluconazole; type: ADME, organism-based; conditions: in vivo, 1 h
Saccharomyces cerevisiae [17] = assay: Antifungal activity against Saccharomyces cerevisiae ADCDR2 expressing Candida albicans CDR2 efflux pump in YNPG-proline medium after 24 hrs by microdilution method; type: functional; conditions: ADCDR2, 24 h
Saccharomyces cerevisiae [18] = assay: Antifungal activity against wild type Saccharomyces cerevisiae ATCC 9763 in YNPG-proline medium after 24 hrs by microdilution method; type: functional; conditions: ATCC 9763, 24 h
Saccharomyces cerevisiae [19] = assay: Antifungal activity against Saccharomyces cerevisiae ADCDR1 expressing Candida albicans CDR1 efflux pump in YNPG-proline medium after 24 hrs by microdilution method; type: functional; conditions: ADCDR1, 24 h
Saccharomyces cerevisiae [20] = assay: Prodrug stability in Saccharomyces cerevisiae ADCDR2 expressing Candida albicans CDR2 efflux pump assessed as compound cleavage rate measured per mg of protein; type: ADME, organism-based; conditions: in vivo
Saccharomyces cerevisiae [21] = assay: Prodrug stability in Saccharomyces cerevisiae AD12345678 assessed as compound cleavage rate measured per mg of protein; type: ADME, organism-based; conditions: in vivo
Saccharomyces cerevisiae [22] = assay: Drug uptake in Saccharomyces cerevisiae ADCDR1 at 200 uM pretreated for 10 mins measured after 60 mins by fluorescamine staining in presence of fluconazole; type: ADME, organism-based; conditions: in vivo, 1 h
Saccharomyces cerevisiae [23] = assay: Prodrug stability in wild type Saccharomyces cerevisiae ATCC 9763 assessed as compound cleavage rate measured per mg of protein; type: ADME, organism-based; conditions: in vivo
Saccharomyces cerevisiae [24] = assay: Drug uptake in Saccharomyces cerevisiae ADCDR2 at 200 uM pretreated for 10 mins measured after 60 mins by fluorescamine staining in presence of fluconazole; type: ADME, organism-based; conditions: in vivo, 1 h
Saccharomyces cerevisiae [25] = assay: Prodrug stability in Saccharomyces cerevisiae ADMDR1 expressing Candida albicans MDR1 efflux pump assessed as compound cleavage rate measured per mg of protein; type: ADME, organism-based; conditions: in vivo
Saccharomyces cerevisiae [26] = assay: Drug uptake in Saccharomyces cerevisiae ADMDR1 at 50 uM pretreated for 10 mins measured after 60 mins by fluorescamine staining in presence of fluconazole; conditions: in vivo, 1 h
Saccharomyces cerevisiae [27] = assay: Prodrug stability in Saccharomyces cerevisiae ADCDR1 expressing Candida albicans CDR1 efflux pump assessed as compound cleavage rate measured per mg of protein; type: ADME, organism-based; conditions: in vivo
Saccharomyces cerevisiae [28] = assay: Antifungal activity against Saccharomyces cerevisiae AD12345678 in YNPG-proline medium after 24 hrs by microdilution method; type: functional; conditions: AD12345678, 24 h
Candida albicans [29] = assay: Prodrug stability in fluconazole sensitive Candida albicans isolate B3 assessed as compound cleavage rate measured per mg of protein; type: ADME, organism-based; conditions: in vivo
Candida albicans [30] = assay: Prodrug stability in fluconazole sensitive Candida albicans isolate Gu4 assessed as compound cleavage rate measured per mg of protein; type: ADME, organism-based; conditions: in vivo
Procedure, shortened: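 Oligopeptides were incubated with cell extracts of the yeast cells, and their hydrolytic enzymes cleaved them. The amino acids released were quantified by the Cd-ninhydrin method.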

Candida albicans [31] = assay: Prodrug stability in wild type Candida albicans 10261 assessed as compound cleavage rate measured per mg of protein; type: ADME, organism-based; conditions: in vivo

| SMILES | Drug uptake (Saccharomyces cerevisiae [2]) [nmol/min/mg] | MIC (Candida albicans [3]) [µg/mL] | Drug uptake (Saccharomyces cerevisiae [4]) [nmol/min/mg] | MIC (Candida albicans [7]) [µg/mL] | Drug uptake (Saccharomyces cerevisiae [8]) [nmol/min/mg] | MIC (Candida albicans [10]) [µg/mL] | Drug uptake (Saccharomyces cerevisiae [11]) [nmol/min/mg] | MIC (Candida albicans [13]) [µg/mL] | MIC (Candida albicans [14]) [µg/mL] | MIC (Saccharomyces cerevisiae [15]) [µg/mL] | Drug uptake (Saccharomyces cerevisiae [16]) [nmol/min/mg] | MIC (Saccharomyces cerevisiae [17]) [µg/mL] | MIC (Saccharomyces cerevisiae [18]) [µg/mL] | MIC (Saccharomyces cerevisiae [19]) [µg/mL] | Drug uptake (Saccharomyces cerevisiae [22]) [nmol/min/mg] | Drug uptake (Saccharomyces cerevisiae [24]) [nmol/min/mg] | Drug uptake (Saccharomyces cerevisiae [26]) [nmol/min/mg] | Stability (Candida albicans [29]) [nmol/min] | Stability (Candida albicans [30]) [nmol/min] | Stability (Candida albicans [31]) [nmol/min] | further results |
| --- | --- | --- | --- | --- | --- | --- | --- | --- | --- | --- | --- | --- | --- | --- | --- | --- | --- | --- | --- | --- | --- |
| [N-]=[N+]=CC(=O)CC[C@H](N)C(=O)O [6-DIAZO-5-OXO-L-NORLEUCINE] | 1.98 | 4 (≈ 23.4 µM) | 2.32 | 4 (≈ 23.4 µM) | 2.25 | 4 (≈ 23.4 µM) | 2 | 1 (≈ 5.84 µM) | 4 (≈ 23.4 µM) | – | – | – | – | – | – | – | – | – | – | – | MIC (Saccharomyces cerevisiae [1]): 0.125 µg/mL (≈ 0.73 µM); MIC (Saccharomyces cerevisiae [5]): 0.25 µg/mL (≈ 1.46 µM); MIC (Saccharomyces cerevisiae [6]): 0.5 µg/mL (≈ 2.92 µM); MIC (Saccharomyces cerevisiae [9]): 0.5 µg/mL (≈ 2.92 µM); MIC (Saccharomyces cerevisiae [12]): 0.5 µg/mL (≈ 2.92 µM) |
| CC(C)C[C@H](N)C(=O)N[C@@H](Cc1cccc(F)c1)C(=O)O (H-Leu-[Phe(3-F)]-OH) | 0.84 | 64 (≈ 216 µM) | 1.95 | 128 (≈ 432 µM) | 2.37 | 64 (≈ 216 µM) | 0.79 | 8 (≈ 27 µM) | 64 (≈ 216 µM) | 256 (≈ 864 µM) | 0.79 | 4 (≈ 13.5 µM) | 256 (≈ 864 µM) | 8 (≈ 27 µM) | 1.82 | 2.23 | 0.87 | 20 | 20 | 20 | Stability (Saccharomyces cerevisiae [20]): 14 nmol/min; Stability (Saccharomyces cerevisiae [21]): 14 nmol/min; Stability (Saccharomyces cerevisiae [23]): 14 nmol/min; Stability (Saccharomyces cerevisiae [25]): 14 nmol/min; Stability (Saccharomyces cerevisiae [27]): 14 nmol/min; MIC (Saccharomyces cerevisiae [28]): 256 µg/mL (≈ 864 µM) |
| CC(C)C[C@H](NC(=O)[C@@H](N)COCCN)C(=O)NCC(=O)O | 0.87 | – | 1.42 | – | 1.31 | – | 0.69 | – | – | – | 0.7 | – | – | – | 1.32 | 1.26 | 0.85 | 20 | 20 | 20 | Stability (Saccharomyces cerevisiae [20]): 14 nmol/min; Stability (Saccharomyces cerevisiae [21]): 14 nmol/min; Stability (Saccharomyces cerevisiae [23]): 14 nmol/min; Stability (Saccharomyces cerevisiae [25]): 14 nmol/min; Stability (Saccharomyces cerevisiae [27]): 14 nmol/min |
| C[C@@H]([C@H](N)C(=O)N[C@H](C(=O)O)[C@H]1O[C@@H](n2ccc(=O)[nH]c2=O)[C@H](O)[C@@H]1O)[C@H](O)c1ccc(O)cn1 [NIKKOMYCIN] | 0.32 | 8 (≈ 16.1 µM) | 1.08 | 16 (≈ 32.3 µM) | 0.97 | 8 (≈ 16.1 µM) | 0.33 | 4 (≈ 8.07 µM) | 32 (≈ 64.6 µM) | 128 (≈ 258 µM) | 0.32 | 16 (≈ 32.3 µM) | 128 (≈ 258 µM) | 16 (≈ 32.3 µM) | 0.98 | 0.88 | 0.34 | 0.3 | 0.3 | 0.3 | MIC (Saccharomyces cerevisiae [28]): 128 µg/mL (≈ 258 µM) |
| C[C@H](N)C(=O)N[C@@H](C)C(=O)O (H-Ala-Ala-OH) | 2.59 | – | 4.46 | – | 4.08 | – | 2.58 | – | – | – | 2.55 | – | – | – | 4.2 | 3.94 | 2.61 | – | – | – | – |
